pKi: −log10 of the molar value.
Columns and labels:
[1] = biological target: Sigma non-opioid intracellular receptor 1 (Cavia porcellus, UniProt Q60492); test: Displacement of (+)-[3H]pentazocine from sigma1 receptor in guinea pig brain membrane homogenates; format: cell membranes
Summary of the method: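 Run on guinea pig brain membrane homogenate (~300 μg protein) with 5 nM (+)-[3H]pentazocine. 10 μM haloperidol defined nonspecific binding. IC50 came from nonlinear regression with a one-site fit.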

[2] = Displacement of [3H]DTG from sigma2 receptor in rat liver membrane homogenates; format: cell membranes
Summary of the method: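 Run on rat liver membrane homogenate (~300 μg protein) with ~5 nM [3H]DTG plus 1 μM (+)-pentazocine to mask σ1 sites. 10 μM haloperidol defined nonspecific binding. IC50 came from nonlinear regression.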

[3] = biological target: T1, Vesicular acetylcholine transporter (Homo sapiens, UniProt Q16572); test: Displacement of [3H]-vesamicol from human VAChT after 24 hrs by liquid scintillation spectrometry analysis
T1 sequence (Q16572 whole entry): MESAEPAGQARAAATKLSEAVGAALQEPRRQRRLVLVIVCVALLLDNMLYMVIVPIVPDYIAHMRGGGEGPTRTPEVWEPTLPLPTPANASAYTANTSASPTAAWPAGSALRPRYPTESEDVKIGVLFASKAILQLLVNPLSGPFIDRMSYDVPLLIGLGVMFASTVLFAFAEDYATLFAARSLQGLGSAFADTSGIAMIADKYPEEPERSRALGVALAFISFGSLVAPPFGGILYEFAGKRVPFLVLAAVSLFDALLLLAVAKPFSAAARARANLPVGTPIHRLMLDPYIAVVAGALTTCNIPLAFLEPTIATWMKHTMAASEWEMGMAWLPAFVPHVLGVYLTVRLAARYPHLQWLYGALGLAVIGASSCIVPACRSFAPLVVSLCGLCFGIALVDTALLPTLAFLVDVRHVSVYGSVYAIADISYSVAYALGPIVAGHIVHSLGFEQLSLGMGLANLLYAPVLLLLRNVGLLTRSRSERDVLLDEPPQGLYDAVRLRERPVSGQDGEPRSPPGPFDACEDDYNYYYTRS

Sigma non-opioid intracellular receptor 1, sequence (Q60492 whole entry): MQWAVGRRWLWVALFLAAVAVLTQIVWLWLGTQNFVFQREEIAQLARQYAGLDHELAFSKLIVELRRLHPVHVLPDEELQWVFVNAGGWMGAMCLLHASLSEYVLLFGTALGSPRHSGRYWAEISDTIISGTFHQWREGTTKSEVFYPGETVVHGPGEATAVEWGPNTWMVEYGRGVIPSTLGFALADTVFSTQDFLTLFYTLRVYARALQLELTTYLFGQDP

pKi [2] | SMILES | pKi [1] | pKi [3]
< 5.00 | O=C(c1ccc(F)cc1)C1CCN(C2Cc3c(cccc3OCCF)CC2O)CC1 (single isomer, unassigned; (-)) | – | –
6.60 | O=C(c1ccc(F)cc1)c1cccc2c1C[C@@H](N1CCC(c3ccccc3)CC1)[C@H](O)C2 | – | –
5.11 | O=C(c1ccc(F)cc1)C1CCN(C2Cc3c(cccc3OCCF)CC2O)CC1 (single isomer, unassigned; (+)) | – | –

Second part, the compound before the results:

SMILES | pKi [2] | pKi [1] | pKi [3]
O=C(c1ccc(F)cc1)C1CCN([C@@H]2Cc3c(cccc3OCCF)C[C@H]2O)CC1 (racemic) | < 5.00 | 6.09 | –
O=C(c1ccc(F)cc1)C1CCN([C@@H]2Cc3cccc(OCCF)c3C[C@H]2O)CC1 (racemic) | 5.15 | < 5.00 | –
O=C(c1ccc(F)cc1)C1CCN([C@@H]2Cc3c(O)cccc3C[C@H]2O)CC1 | 5.73 | 5.06 | 8.33
O=C(c1ccc(F)cc1)C1CCN([C@@H]2Cc3cccc(O)c3C[C@H]2O)CC1 | 5.59 | 7.54 | 7.25
O[C@@H]1CCCC[C@H]1N1CCC(c2ccccc2)CC1 [VESAMICOL] | 6.46 | – | –
O=C(c1ccc(OCCF)cc1)C1CCN([C@@H]2Cc3ccccc3C[C@H]2O)CC1 | 5.72 | 7.88 | 8.76
O=C(c1ccc(OCCOCCF)cc1)C1CCN([C@@H]2Cc3ccccc3C[C@H]2O)CC1 | 5.09 | 5.80 | 9.06
O=C(c1ccc(OCCOCCOCCF)cc1)C1CCN([C@@H]2Cc3ccccc3C[C@H]2O)CC1 | < 5.00 | < 5.00 | 8.91

From ChEMBL document CHEMBL3596119, “Synthesis and biological characterization of a promising F-18 PET tracer for vesicular acetylcholine transporter” (Bioorg Med Chem, 2015)
